# Activity calls are given as the source filed them. The rule behind the calls is not given here. Where a SMILES comes first, the peptide text is derived from it. The star is where a group is joined. X1 = CCCCC/C=C\C/C=C\C/C=C\C/C=C\CCCC(=O)O[C@@H](COC(=O)CCCCCCCCCCCCCCCCC)CO*
# What was measured:
# Fibroblast [1] = test: Immunomodulatory effect in human fibroblasts assessed as induction of MCP1 mRNA expression at 3 ng/ml after 24 hrs by SYBR Green PCR relative to beta-actin control; assay type: functional
# Outline: (§1)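 Normal primary human fibroblasts were grown in DMEM with 10% FBS and 1× penicillin/streptomycin at 37 °C and 5% CO2. Cells were treated for 24 h with synthetic compound or with purified natural material diluted 1:100. Total RNA was extracted, and 2.0 µg was reverse-transcribed for transcript quantitation. Expression was normalised to β-actin.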
# Fibroblast [2] = test: Immunomodulatory effect in human fibroblasts assessed as induction of IL6 mRNA expression at 5 ng/ml after 24 hrs by SYBR Green PCR relative to beta-actin control; assay type: functional; outline: as §1
# Fibroblast [3] = test: Immunomodulatory effect in human fibroblasts assessed as induction of IL6 mRNA expression at 1:100 dilution after 24 hrs by SYBR Green PCR relative to beta-actin control; assay type: functional; outline: as §1
# Fibroblast [4] = test: Immunomodulatory effect in human fibroblasts assessed as induction of IL8 mRNA expression at 3 ng/ml after 24 hrs by SYBR Green PCR relative to untreated control; assay type: functional; outline: as §1
# [5] = Toxicity in human fibroblasts assessed as decrease in IL8 mRNA expression after 24 hrs by SYBR Green PCR relative to untreated control; assay type: cell-based; conditions: fibroblast; outline: as §1
# Fibroblast [6] = test: Induction of IL8 secretion in human fibroblasts after 24 hrs by ELISA relative to untreated control; assay type: functional
# Outline: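 Primary human fibroblasts were cultured in complete DMEM with synthetic compound across a dose range that included 0.3–3 ng/mL, for 24 h. Supernatants were stored at -80 °C. IL-8 was measured by sandwich ELISA: plates coated with anti-human IL-8 overnight at 4 °C, blocked 60 min at room temperature, sample 2 h, detection antibody 30 min, avidin-HRP 30 min, then TMB substrate.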
# Fibroblast [7] = test: Immunomodulatory effect in human fibroblasts assessed as induction of MCP1 mRNA expression at 1:100 dilution after 24 hrs by SYBR Green PCR relative to beta-actin control; assay type: functional; outline: as §1
# Fibroblast [8] = test: Immunomodulatory effect in human fibroblasts assessed as induction of MIP-1alpha mRNA expression at 3 ng/ml after 24 hrs by SYBR Green PCR relative to beta-actin control; assay type: functional; outline: as §1
# Fibroblast [9] = test: Immunomodulatory effect in human fibroblasts assessed as induction of MIP-1alpha mRNA expression at 1:100 dilution after 24 hrs by SYBR Green PCR relative to beta-actin control; assay type: functional; outline: as §1
# Fibroblast [10] = test: Induction of IL33 expression in human fibroblasts at 12.5 ng/ml after 24 hrs by SYBR Green PCR relative to untreated control; assay type: functional, cell-based
# Fibroblast [11] = test: Induction of IL18 expression in human fibroblasts at 12.5 ng/ml after 24 hrs by SYBR Green PCR relative to untreated control; assay type: functional
# Fibroblast [12] = test: Induction of IL1-beta expression in human fibroblasts at 12.5 ng/ml after 24 hrs by SYBR Green PCR relative to untreated control; assay type: functional, cell-based
# Fibroblast [13] = test: Induction of IL6 expression in human fibroblasts at 12.5 ng/ml after 24 hrs by SYBR Green PCR relative to untreated control; assay type: functional, cell-based
# Fibroblast [14] = test: Induction of IL8 expression in human fibroblasts at 12.5 ng/ml after 24 hrs by SYBR Green PCR relative to untreated control; assay type: functional, cell-based
compound,measurement,setting,value
CCCCC/C=C\C/C=C\C/C=C\C/C=C\CCCC(=O)O[C@@H](COC(=O)CCCCCCCCCCCCCCCCC)COC(=O)[C@@H](NC(=O)CNC(=O)[C@@H](NC(=O)[C@H](CS)NC(=O)[C@H](CC(=O)O)NC(=O)[C@H](CCCCN)NC(=O)[C@H](CCC(N)=O)NC(=O)[C@H](CCC(=O)O)NC(=O)[C@H](CCCCN)NC(=O)[C@H](CO)NC(=O)[C@@H](NC(=O)[C@H](Cc1ccc(O)cc1)NC(=O)CNC(=O)[C@H](CCCCN)NC(=O)[C@H](CC(=O)O)NC(=O)[C@H](Cc1ccc(O)cc1)NC(=O)[C@H](CC(C)C)NC(=O)[C@H](C)NC(C)=O)[C@@H](C)O)C(C)C)[C@@H](C)CC (Ac-ALYDKGYTSKEQKDCVGI-X1),fold change (FC),Fibroblast [1],3
same,Activity,Fibroblast [2],20%
same,Activity,Fibroblast [3],40%
same,fold change (FC),Fibroblast [4],5
same,Activity,[5],Dose-dependent effect
same,Activity,Fibroblast [6],Dose-dependent effect
same,EC99,Fibroblast [6],0.003 µg/mL
same,fold change (FC),Fibroblast [7],3
same,Activity,Fibroblast [8],15%
same,Activity,Fibroblast [9],15%
same,Activity,Fibroblast [10],Active
same,Activity,Fibroblast [11],20%
same,Activity,Fibroblast [12],inactive
same,Activity,Fibroblast [13],inactive
same,Activity,Fibroblast [14],inactive
